Screening data deposited in PubChem by Broad Institute.
RAD54 inh – inhibitors of human RAD54 branch migration; Q92698; RAD54 Holliday junction branch migration, FAM/BHQ fluorescence; inhibition, % at 10.4 µM; 360,000 compounds, 0.14% hits;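 active = mean normalized replicate activity at least 40 and at least half of replicates scoring 40 or more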;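 also: inhibitors cause a drop in the FAM fluorescence signal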
CAL PDZ FP-1 – inhibitors of human CAL PDZ peptide binding. purified CAL PDZ, TMR-peptide fluorescence polarization, 1 h. inhibition, % at 20 µM. 330,000 compounds, 0.02% hits;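 active = highest replicate inhibition of at least 40%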
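Assay system – tagged CAL PDZ protein CerCALP, purified · Timing – 1 h at RT · Compound – single point, 20 µM · Measured by – fluorescence polarization from S- and P-plane intensities, G-factor corrected · Evaluation – inhibition from polarization loss · Probe or stimulus – TMR reporter peptide T*-PRC34 · Buffer or medium – pH 7.4 phosphate-saline buffer, reducing agent, detergent, IgG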
CAL PDZ FP-2 – inhibitors of human CAL PDZ peptide binding. Q9HD26. purified CAL PDZ, TMR-peptide fluorescence polarization, 1 h. inhibition, % at 24.9 µM. 300,000 compounds, 0.92% hits. AID 602252;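 active = mean inhibition of at least 30% with at least half of replicates also reaching 30%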
RAD52 anneal inh – inhibitors of human RAD52 DNA annealing; P43351; recombinant RAD52 DNA annealing, FRET fluorescence; inhibition, % at 18.7 µM; 360,000 compounds, 0.46% hits; AID 651710;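 active = every replicate showing at least 50% inhibition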
PDI turbidity – PDI (human) enzyme inhibition | P07237 | PDI insulin aggregation turbidity, A650, 90 min | inhibition, % at 10 µM | 350,000 compounds, 0.052% hits | AID 588391;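 active = mean inhibition across replicates of 30% or more, whatever share of single replicates reach that level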
ERp5 inh – blocks human ERp5 reductase activity on insulin; Q15084; ERp5 insulin aggregation, absorbance 650 nm, 90 min; inhibition, % at 9.99 µM; 350,000 compounds, 0.05% hits;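 active = mean replicate inhibition above about 25%, with every replicate also reaching it, limit read from the data, passing the limit was not always enough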
Target sequence (Q15084 whole entry, looked up): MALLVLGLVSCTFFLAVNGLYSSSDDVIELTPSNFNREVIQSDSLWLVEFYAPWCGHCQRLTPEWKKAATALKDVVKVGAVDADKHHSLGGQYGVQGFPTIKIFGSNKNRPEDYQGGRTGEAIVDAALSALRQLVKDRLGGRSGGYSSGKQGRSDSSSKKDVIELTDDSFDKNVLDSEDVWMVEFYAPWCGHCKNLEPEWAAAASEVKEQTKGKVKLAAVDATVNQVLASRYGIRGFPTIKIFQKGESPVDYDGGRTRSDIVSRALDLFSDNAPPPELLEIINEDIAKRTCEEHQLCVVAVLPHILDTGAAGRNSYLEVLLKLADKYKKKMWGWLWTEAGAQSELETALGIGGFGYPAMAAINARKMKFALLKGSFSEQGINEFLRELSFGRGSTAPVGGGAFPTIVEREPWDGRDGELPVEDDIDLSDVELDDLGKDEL
Hits are given with their value; . = inactive; / = no result given; ! = a repeat was not active. Shown are actives, neighbours in structure and some others; about 1% of the full set was active somewhere.

SMILES	RAD54 inh	CAL PDZ FP-1	CAL PDZ FP-2	RAD52 anneal inh	PDI turbidity	ERp5 inh
CNC[C@H]1Oc2ccc(NS(C)(=O)=O)cc2CC(=O)N([C@H](C)CO)C[C@@H]1C	.	/	/	.	/	.
Nc1nc(N)nc(-c2cccc(Br)c2)n1	/	.	.	.	.	.
C[C@H]1CN([C@@H](C)CO)C(=O)c2cccc(NC(=O)c3cnccn3)c2O[C@H]1CN(C)C(=O)NC1CCCCC1	.	/	/	.	/	.
CCN(CC)CCN(C(=O)/C=C/c1cccs1)c1nc2ccc(F)cc2s1	.	.	.	.	.	.
Cc1ccc(-c2cc(C(=O)Nc3ccncc3)c3ccccc3n2)cc1	/	.	32	.	.	.
CCOC(=O)C(NC(=O)c1ccccc1)(Nc1cccc(C)n1)C(F)(F)F (centres undefined)	.	.	.	.	.	.
C[C@@H]1CN([C@@H](C)CO)C(=O)Cc2cc(NC(=O)CCN3CCOCC3)ccc2O[C@H]1CN(C)C	.	/	/	.	/	.
C[C@@H]1CCCCO[C@@H](CN(C)C(=O)Nc2ccccc2)[C@@H](C)CN([C@@H](C)CO)C(=O)c2cc(NC(=O)Nc3cccc4ccccc34)ccc2O1	/	/	/	.	/	.
CCCCOc1ccc(NC(=O)Nc2nnc(C)s2)cc1	.	.	60	.	.	.
OCCCc1cn(Cc2ccccc2)c2ccccc12	.	/	56	.	.	.
CN(C)c1ccc(-c2cc(O)c3ncccc3c2)cc1	.	.	.	.	.	.
CC(C)C#Cc1ccc2c(c1)O[C@H](CN(C)S(=O)(=O)c1cn(C)cn1)[C@@H](C)CN([C@@H](C)CO)S2(=O)=O	.	/	/	.	/	.
CC(C)CNC(=S)NNC(=O)CC(C)O (centres undefined)	/	.	77.0	.	.	.
CCSc1ccc(C(=O)Nc2ccc(Br)cn2)cc1[N+](=O)[O-]	/	.	39	.	.	.
COc1ccccc1-c1sc2ccccc2c1-c1ccc(OCCN2CCCCC2)cc1	.	.	.	/	.	/
C#CCOCCOCCOCCNc1nc(N2CCN(C(=O)[C@H](CCCN=C(N)N)n3cc(C(N)[C@@H](C)CC)nn3)CC2)nc(N2CCN(C(=O)[C@H](CCC(=O)O)n3cc([C@@H](N)CC(N)=O)nn3)CC2)n1 (some centres undefined)	.	.	.	.	.	.
COc1ccc(Br)c(C(=O)Nc2ccc(F)cc2)c1	/	.	39.7	.	.	.
COC(=O)C[C@@H]1C[C@H]2c3cc(NC(=O)Cc4ccncc4)ccc3O[C@H]2[C@H](CO)O1	.	/	/	.	/	.
C[C@H](CO)N1C[C@H](C)[C@@H](CN(C)C(=O)NC2CCCCC2)Oc2c(NC(=O)C3CCOCC3)cccc2C1=O	.	/	/	.	/	.
C[C@@H]1CCCCO[C@H](CN(C)CC2CC2)[C@H](C)CN([C@@H](C)CO)C(=O)c2cc(NC(=O)c3ccccc3)ccc2O1	.	/	/	51.6	/	.
CC=Cc1ccc2n(c1=O)C[C@@H]1[C@@H](CO)[C@H](C(=O)N3CCN(C)CC3)N(Cc3ccccc3OC)[C@H]21 (mixture of isomers)	.	/	/	.	/	.
O=C(NC(N1CCOCC1)C(Cl)(Cl)Cl)c1ccc(F)cc1 (centres undefined)	/	.	75.5	.	.	.
CC(=O)Nc1cccc(NC(=O)CSc2nc(=O)n3cccc(C)c3n2)c1	/	.	.	.	.	.
CS(=O)(=O)N1C[C@H](O)COC[C@@H]2O[C@@H](CC(=O)NCc3ccc(-c4ccccc4)cc3)CC[C@H]21	.	/	/	78	/	.
COc1ccccc1-c1ccc2c(c1)[C@H]1[C@H](CCN1S(=O)(=O)c1cn(C)cn1)[C@@H](CO)N2	.	/	/	.	/	.
SMILES	RAD54 inh	CAL PDZ FP-1	CAL PDZ FP-2	RAD52 anneal inh	PDI turbidity	ERp5 inh
CC(C)(C)n1ncc2c(=O)n(Cc3ccc(Cl)c(Cl)c3)cnc21	/	.	82	.	.	.
O=C(c1ccccn1)N1CC(=O)N2[C@@H](CO)[C@H](c3ccc(C#Cc4ccccc4)cc3)[C@@H]2C1	/	/	/	.	/	.
COc1ccc(Cl)cc1C(=O)NCCN(C)C	.	.	.	/	.	/
O=C([C@@H]1[C@@H](CO)[C@@H]2Cn3c(ccc(C4=CCCCC4)c3=O)[C@@H]2N1Cc1nccs1)N1CCCCC1	.	/	/	.	/	.
O=S(=O)(c1ccc2c(c1)OCCO2)N(Cc1ccc(F)cc1)Cc1nnc(-c2cccs2)o1	.	.	43	/	.	/
CN1c2ccc(C3=CCCCC3)cc2[C@@H]2[C@@H](CCN2C(=O)C2CCC2)[C@H]1CO	/	/	/	.	/	.
C[C@H]1CN([C@@H](C)CO)C(=O)c2ccccc2-c2ccccc2CO[C@H]1CN(C)C(=O)c1ccncc1	.	/	/	.	/	.
CCN1CCN(c2ncc3c(n2)CC(c2cc(OC)c(OC)c(OC)c2)CC3=O)CC1 (centres undefined)	/	.	49.6	/	.	/
O=C(C1CCOCC1)N1CC(=O)N2[C@H](CO)[C@@H](c3ccc(-c4cccnc4)cc3)[C@@H]2C1	/	/	/	.	/	.
Cc1ccccc1NC(=S)N(CCN(C)C)C(C)c1ccccn1 (centres undefined)	.	.	/	/	.	/
CCc1ccc(NC2=CC(=O)CC(c3ccco3)C2)cc1 (centres undefined)	.	.	50	/	.	/
O=C(NCC(c1ccco1)N1CCN(c2ccccc2)CC1)C(=O)NC1CCCCC1 (centres undefined)	.	.	36	.	.	.
C[C@H](CO)N1C[C@H](C)[C@H](CN(C)Cc2cccc(F)c2)Oc2ncc(Br)cc2C1=O	.	/	/	.	.	82!
O=[N+]([O-])c1cccc(N(CC(O)CN2CCCC2)S(=O)(=O)c2ccccc2)c1 (centres undefined)	.	.	.	.	.	.
COc1ccc(CC(=O)Nc2c(C(=O)N3CCN(c4ncccn4)CC3)oc3ccccc23)cc1	.	.	43	.	.	.
CN/C(=C/[N+](=O)[O-])NCCSCc1csc(CN(C)C)n1	.	.	.	.	.	.
CC1CN(CCCCOc2ccc(Cl)c3ccccc23)CC(C)O1 (centres undefined)	.	.	43	.	.	.
COc1ccc2c3c([nH]c2c1)[C@H](CO)N(C(=O)CN(C)C)CC31CN(CC2CC2)C1	/	/	/	50	/	.
CC1CN(CCCCOc2ccc(C(C)C)cc2)CC(C)O1 (centres undefined)	.	.	.	/	.	/
CCCCN(CC)C(=S)Nc1ccc2nc(N3CCN(C)CC3)cc(C)c2c1	.	.	.	.	.	.
O=C(NCc1ccc(Cl)cc1)c1ccc(CNc2c(N3CCOCC3)c(=O)c2=O)cc1	.	.	69	.	.	.
c1ccc2c(c1)SCc1nnc(-c3ccncc3)n1-2	/	.	95.9	.	.	.
COc1ccc(-n2nc(C(=O)NCC(=O)N3CCC(C)CC3)c3ccccc3c2=O)cc1	.	.	47	.	.	.
COc1ccc(OC)c(S(=O)(=O)Nc2c(C)n(C)n(-c3ccccc3)c2=O)c1	.	.	74	.	.	.
C[C@@H]1CCCCO[C@H](CN(C)C(=O)Nc2cccc3ccccc23)[C@H](C)CN([C@@H](C)CO)C(=O)c2cc(NS(=O)(=O)c3ccc(Cl)cc3)ccc2O1	.	/	/	.	/	.
C/C=C/c1ccc([C@H]2[C@@H](CO)N(CC3CCCCC3)[C@@H]2CNC(C)C)cc1	/	/	/	.	/	.
